The text below walks through data of ChEMBL document CHEMBL3608288, “Novel Chalcone-Thiazole Hybrids as Potent Inhibitors of Drug Resistant Staphylococcus aureus” (ACS Med Chem Lett, 2015).

Molecules are shown by their SMILES. ≈ marks a conversion by molar mass, not a printed value. Calls of active or inactive are those of the source. No cut-off for these calls is given here. Some results are limits rather than exact numbers.

In series [1] the test system is Staphylococcus aureus. The series can be described thus: Antibacterial activity against methicillin-resistant Staphylococcus aureus ATCC 700699 after 16 hrs by microtiter broth dilution method. It is filed as functional. The note with it: ATCC 700699, 16 h. (In general: Dilution methods test growth across graded concentrations, often in twofold steps.)
Series [2] relates to Staphylococcus aureus. The series can be described thus: Antibacterial activity against […] Staphylococcus aureus ATCC 29213 in neutropenic BALB/C mouse septicemia model assessed as increase in mouse survival at 15 mg/kg, ip administered twice at 3 hrs interval. It is filed as functional, organism-based.
The next series has as its system Candida parapsilosis. The series can be described thus: Antifungal activity against Candida parapsilosis ATCC 22019 after 16 hrs by microtiter broth dilution method. It is filed as functional. The note with it: Lodderomyces parapsilosis, ATCC 22019, 16 h.
The subject of another series is Pseudomonas aeruginosa. The series can be described thus: Antibacterial activity against Pseudomonas aeruginosa ATCC BAA-427 after 16 hrs by microtiter broth dilution method. Type of series: functional. The note with it: ATCC BAA-427, 16 h.
Series [3] concerns L929. Kind of series: Cytotoxicity against mouse L929 cells assessed as cell viability at <= MIC by MTT assay. Type of series: cell-based. The gist of the method: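 Mouse fibroblast L929 cells were exposed to the compound. Viability was read by MTT conversion to blue formazan, measured at 550 nm.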
A general note: Formazan colour is commonly taken as a measure of viable cells.

Series [4] relates to Trichophyton mentagrophytes. The series can be described thus: Antifungal activity against Trichophyton mentagrophytes after 16 hrs by microtiter broth dilution method. It is filed as functional.
For another series, the system named is Sporothrix schenckii. Kind of series: Antifungal activity against Sporothrix schenckii after 16 hrs by microtiter broth dilution method. It is filed as functional.
The test system of series [5] is Staphylococcus aureus. The series can be described thus: Antibacterial activity against […] Staphylococcus aureus ATCC 29213 in neutropenic BALB/C mouse septicemia model assessed as reduction in bacterial burden in liver at 15 mg/kg, ip administered twice at 3 hrs interval measured after 24 hrs. It is filed as functional, organism-based. The gist of the method:
(§1)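 BALB/c mice were made neutropenic with cyclophosphamide (150 mg/kg) and then infected intraperitoneally with S. aureus ATCC 29213. From 3 h post-infection, compound was injected at 15 mg/kg twice, 3 h apart. At 24 h, spleen, kidney and liver were crushed and plated on TH plates for CFU. Data from three independent experiments were pooled; P by ANOVA on ranks.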

In another series the test system is Klebsiella pneumoniae. Kind of series: Antibacterial activity against Klebsiella pneumoniae ATCC 27736 after 16 hrs by microtiter broth dilution method. Type of series: functional. The settings on record: ATCC 27736, 16 h.
Series [6] deals with Staphylococcus aureus. The series can be described thus: Antibacterial activity against methicillin/gentamicin-resistant Staphylococcus aureus ATCC 33592 after 16 hrs by microtiter broth dilution method. The settings on record: ATCC 33592, 16 h. It is filed as functional.
Series [7] has as its system Staphylococcus aureus. The series can be described thus: Antibacterial activity against […] Staphylococcus aureus ATCC 29213 assessed as reduction in log10CFU measured at 24 hrs. It is filed as functional, organism-based. The method in brief: (§2)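 Aliquots were taken at regular time points and plated for CFU counts. Reduction in log10 CFU was taken against a no-drug control.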

In series [8] the test system is Staphylococcus aureus. Kind of series: Antibacterial activity against […] Staphylococcus aureus ATCC 29213 assessed as reduction in log10CFU at 1x MIC and 10x MIC measured at 24 hrs relative to control. It is filed as functional. The method in brief: as §2
The test system of series [9] is Staphylococcus aureus. Kind of series: Antibacterial activity against […] Staphylococcus aureus ATCC 29213 in neutropenic BALB/C mouse septicemia model assessed as reduction in bacterial burden in spleen at 15 mg/kg, ip administered twice at 3 hrs interval measured after 24 hrs. It is filed as functional, organism-based. The method in brief: as §1

The test system of series [10] is L929. The series can be described thus: Cytotoxicity against mouse L929 cells assessed as induction of morphological changes at 1 x MIC after 24 hrs by Giemsa staining-based phase contrast microscopic analysis. Type of series: cell-based. The note with it: l929, 24 h. The gist of the method:
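L929 fibroblasts were incubated with the compound for 24 h, then Giemsa-stained. Morphology was compared with untreated control cells under phase contrast microscopy for appearance, transparency and attachment to the well surface.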

In the next series the test system is Candida albicans. The series can be described thus: Antifungal activity against Candida albicans after 16 hrs by microtiter broth dilution method. It is filed as functional.
Another series deals with Aspergillus fumigatus. The series can be described thus: Antifungal activity against Aspergillus fumigatus after 16 hrs by microtiter broth dilution method. Type of series: functional.
Another series has as its system Cryptococcus neoformans. The series can be described thus: Antifungal activity against Cryptococcus neoformans after 16 hrs by microtiter broth dilution method. It is filed as functional.
Another series deals with Escherichia coli. The series can be described thus: Antibacterial activity against Escherichia coli ATCC 9637 after 16 hrs by microtiter broth dilution method. Type of series: functional. The note with it: W.
Series [11] relates to Staphylococcus aureus. The series can be described thus: Antibacterial activity against […] Staphylococcus aureus ATCC 29213 in neutropenic BALB/C mouse septicemia model assessed as reduction in bacterial burden in kidney at 15 mg/kg, ip administered twice at 3 hrs interval measured after 24 hrs. It is filed as functional, organism-based. The gist of the method:
as §1

Series [12] relates to Staphylococcus aureus. Kind of series: Antibacterial activity against […] Staphylococcus aureus ATCC 29213 after 16 hrs by microtiter broth dilution method. The settings on record: ATCC 29213, 16 h. It is filed as functional.
Series [13] has as its system Staphylococcus aureus. The series can be described thus: Antibacterial activity against Staphylococcus aureus ATCC 25923 after 16 hrs by microtiter broth dilution method. Type of series: functional. The settings on record: ATCC 25923, 16 h.
Series [14] can be described thus: Hemolytic activity in human RBC at 100 ug/ml after 1 hr. The note with it: erythrocyte.

Usually MIC stands for the lowest concentration found to suppress growth. Lower therefore signals a more susceptible organism.

With `COc1ccc(-c2csc(/N=C/c3cc(/C=C/C(=O)c4ccc(C)cc4)cc(C(C)(C)C)c3O)n2)cc1OC`, the minimal inhibitory concentration (MIC) is 11.6 µM (≈ 6.27 µg/mL) in the series with Staphylococcus aureus [1]; greater than 92.5 µM against Candida parapsilosis; greater than 92.5 µM in the series on Pseudomonas aeruginosa; greater than 92.5 µM in series [4]; greater than 92.5 µM in the series with Sporothrix schenckii; greater than 92.5 µM against Klebsiella pneumoniae. For the same compound, the MIC in the series with Staphylococcus aureus [6] is 1.4 µM (≈ 0.757 µg/mL); in the series with Candida albicans it was greater than 92.5 µM; against Aspergillus fumigatus, greater than 92.5 µM; with Cryptococcus neoformans, greater than 92.5 µM; against Escherichia coli, greater than 92.5 µM; in the series on Staphylococcus aureus [12], 5.8 µM (≈ 3.14 µg/mL). Moreover, 5.8 µM (≈ 3.14 µg/mL) was the least that counted as inhibitory in the series with Staphylococcus aureus [13] (MIC). The result in the series on Staphylococcus aureus [2], with Staphylococcus aureus [5] and in the series with Staphylococcus aureus [9] was Active. Besides, the Activity entry in the series with L929 [3] was “Non-toxic”; in the series on Staphylococcus aureus [7], “Dose-dependent effect”; with Staphylococcus aureus [8], 10 log10CFU/ml; with L929 [10], “Non-toxic”; in series [14] it was “Non-toxic”. For the same compound, the result with Staphylococcus aureus [11] was inactive.

For `CCOC(=O)c1csc(/N=C/c2cc(/C=C/C(=O)c3ccc(C)cc3)cc(C(C)(C)C)c2O)n1`, the MIC against Staphylococcus aureus [1] was 13.1 µM (≈ 6.24 µg/mL); in the series on Candida parapsilosis it was greater than 105 µM; in the series with Pseudomonas aeruginosa, greater than 105 µM; in series [4], greater than 105 µM; in the series on Sporothrix schenckii it was greater than 105 µM; against Klebsiella pneumoniae, greater than 105 µM. Moreover, the MIC against Staphylococcus aureus [6] was 3.3 µM (≈ 1.57 µg/mL); in the series on Candida albicans, greater than 105 µM; against Aspergillus fumigatus, greater than 105 µM; in the series on Cryptococcus neoformans, greater than 105 µM; against Escherichia coli, greater than 105 µM; against Staphylococcus aureus [12], 6.5 µM (≈ 3.1 µg/mL). The same compound registered an MIC with Staphylococcus aureus [13] of 6.5 µM (≈ 3.1 µg/mL). Further, the Activity entry (in the series on L929 [3]; in the series with L929 [10]; in series [14]) was “Non-toxic” in each case.

Consider `C[C@H]1COc2c(N3CCN(C)CC3)c(F)cc3c(=O)c(C(=O)O)cn1c23`, for which the result in the series with Staphylococcus aureus [8] was Active.

Take `CCOC(=O)c1csc(/N=C/c2cc(/C=C/C(=O)c3cccs3)cc(C(C)(C)C)c2O)n1`: the minimum inhibitory concentration (MIC) against Staphylococcus aureus [1] is 13.3 µM (≈ 6.23 µg/mL); with Candida parapsilosis, greater than 107 µM; against Pseudomonas aeruginosa, greater than 107 µM; in series [4] it was greater than 107 µM; with Sporothrix schenckii, greater than 107 µM; in the series on Klebsiella pneumoniae it was greater than 107 µM. The MIC was 3.3 µM (≈ 1.55 µg/mL) against Staphylococcus aureus [6]; greater than 107 µM in the series on Candida albicans; greater than 107 µM against Aspergillus fumigatus; greater than 107 µM in the series with Cryptococcus neoformans; greater than 107 µM with Escherichia coli; 6.7 µM (≈ 3.14 µg/mL) with Staphylococcus aureus [12]. In the series on Staphylococcus aureus [13], 13.3 µM (≈ 6.23 µg/mL) was the least that counted as inhibitory (MIC). In addition, the Activity result in series [14] was “Non-toxic”.

Consider `COc1ccc(C(=O)/C=C/c2cc(/C=N/c3nc(-c4ccc(OC)c(OC)c4)cs3)c(O)c(C(C)(C)C)c2)cc1`, for which the MIC was 11.2 µM (≈ 6.23 µg/mL) in the series on Staphylococcus aureus [1]; greater than 89.8 µM with Candida parapsilosis; greater than 89.8 µM against Pseudomonas aeruginosa; greater than 89.8 µM in [4]; greater than 89.8 µM with Sporothrix schenckii; greater than 89.8 µM in the series on Klebsiella pneumoniae. The MIC is 5.6 µM (≈ 3.12 µg/mL) with Staphylococcus aureus [6]; greater than 89.8 µM in the series with Candida albicans; greater than 89.8 µM in the series on Aspergillus fumigatus; greater than 89.8 µM against Cryptococcus neoformans; greater than 89.8 µM against Escherichia coli; 11.2 µM (≈ 6.23 µg/mL) in the series with Staphylococcus aureus [12]. The same compound registered an MIC against Staphylococcus aureus [13] of 11.2 µM (≈ 6.23 µg/mL). For the same compound, in series [14], the Activity result is “Non-toxic”.
